Data as given in ChEMBL document CHEMBL1156992, “Identification and hit-to-lead exploration of a novel series of histamine H4 receptor inverse agonists” (Bioorg Med Chem Lett, 2010).

Columns and labels:
[1] = Metabolic stability in rat microsomes assessed as drug remaining after 10 mins; format: ADME, Microsome; conditions: for remaining at 10 min: read-out: Stability
Summary of the method: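 Compound incubated with rat liver microsomes. Parent remaining measured after 10 min, expressed as percent.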

[2] = target: T1, Histamine H4 receptor (Homo sapiens, UniProt Q9H3N8); test: Displacement of [3H]histamine dihydrochloride from human histamine H4 receptor after 2.5 hrs by scintillation proximity assay
Summary of the method: (§1)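 Human H4 receptor-expressing membranes (25 µg) incubated with 20 nM [³H]-histamine dihydrochloride and SPA beads. Buffer: 50 mM Tris pH 7.5, 5 mM EDTA, 0.5% BSA, 1% DMSO. Incubation 2.5 h at room temperature. Non-specific binding taken with excess histamine. Scintillation counting. IC50 from a 6-point semi-log dose-response, duplicate wells.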

[3] = target: T1, Histamine H4 receptor; test: Inverse agonist activity at human histamine H4 receptor assessed as inhibition of [35S]GTPgammaS binding after 15 mins by scintillation proximity assay relative to control; format: functional; parameters: concentration or dose not given beside the values
[4] = target: T1, Histamine H4 receptor; test: Inverse agonist activity at human histamine H4 receptor assessed as inhibition of [35S]GTPgammaS binding after 15 mins by scintillation proximity assay; format: functional
[5] = Clearance in rat at 5 mg/kg, po; format: ADME, organism-based; parameters: dose 5 mg/kg, route oral; conditions: in vivo
Summary of the method: (§2)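 Rat pharmacokinetic study with oral dosing at 5 mg/kg.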

[6] = Half life in rat microsomes; format: ADME, Microsome
[7] = Volume of distribution in Cynomolgus monkey; format: ADME, organism-based, Macaca fascicularis; conditions: in vivo
[8] = system: Rattus norvegicus; test: Volume of distribution in rat at 5 mg/kg, po; format: ADME, organism-based; parameters: dose 5 mg/kg, route oral; conditions: in vivo; summary of the method: as §2
[9] = target: Histamine H1 receptor (Homo sapiens, UniProt P35367); test: Binding affinity to histamine H1 receptor
Sequence of Histamine H1 receptor (P35367 whole entry): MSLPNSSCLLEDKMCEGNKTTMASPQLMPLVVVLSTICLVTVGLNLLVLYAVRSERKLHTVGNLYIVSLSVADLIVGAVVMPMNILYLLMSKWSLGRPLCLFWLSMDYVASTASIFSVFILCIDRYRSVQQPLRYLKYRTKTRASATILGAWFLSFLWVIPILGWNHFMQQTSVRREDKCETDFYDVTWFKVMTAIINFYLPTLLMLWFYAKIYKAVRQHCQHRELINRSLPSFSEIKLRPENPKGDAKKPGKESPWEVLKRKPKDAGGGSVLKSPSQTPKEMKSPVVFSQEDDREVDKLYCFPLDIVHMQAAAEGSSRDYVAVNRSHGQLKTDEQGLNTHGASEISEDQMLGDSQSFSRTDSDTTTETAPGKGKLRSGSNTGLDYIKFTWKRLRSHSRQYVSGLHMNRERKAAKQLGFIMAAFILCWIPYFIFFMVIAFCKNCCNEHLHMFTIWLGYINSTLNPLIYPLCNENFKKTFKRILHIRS

[10] = target: Histamine H3 receptor (Homo sapiens, UniProt Q9Y5N1); test: Binding affinity to histamine H3 receptor
Sequence of Histamine H3 receptor (Q9Y5N1 whole entry): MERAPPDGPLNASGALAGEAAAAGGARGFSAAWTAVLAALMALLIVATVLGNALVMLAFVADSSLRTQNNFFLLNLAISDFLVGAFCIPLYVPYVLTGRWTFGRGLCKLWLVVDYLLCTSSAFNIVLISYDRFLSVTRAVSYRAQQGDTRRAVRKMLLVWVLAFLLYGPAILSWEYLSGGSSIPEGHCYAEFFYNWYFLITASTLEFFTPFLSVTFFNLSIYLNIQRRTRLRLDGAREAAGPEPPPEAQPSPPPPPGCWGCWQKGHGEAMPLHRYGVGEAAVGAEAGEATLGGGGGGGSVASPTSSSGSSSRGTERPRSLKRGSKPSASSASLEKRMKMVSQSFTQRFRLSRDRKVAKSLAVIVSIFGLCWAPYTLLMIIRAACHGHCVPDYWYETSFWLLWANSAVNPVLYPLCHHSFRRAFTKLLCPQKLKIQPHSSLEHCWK

[11] = Oral bioavailability in dog; format: ADME, organism-based, Canis lupus familiaris; conditions: in vivo
[12] = Clearance in Cynomolgus monkey; format: ADME, organism-based, Macaca fascicularis; conditions: in vivo
[13] = target: Histamine H2 receptor (Homo sapiens, UniProt P25021); test: Binding affinity to histamine H2 receptor
Sequence of Histamine H2 receptor (P25021 whole entry): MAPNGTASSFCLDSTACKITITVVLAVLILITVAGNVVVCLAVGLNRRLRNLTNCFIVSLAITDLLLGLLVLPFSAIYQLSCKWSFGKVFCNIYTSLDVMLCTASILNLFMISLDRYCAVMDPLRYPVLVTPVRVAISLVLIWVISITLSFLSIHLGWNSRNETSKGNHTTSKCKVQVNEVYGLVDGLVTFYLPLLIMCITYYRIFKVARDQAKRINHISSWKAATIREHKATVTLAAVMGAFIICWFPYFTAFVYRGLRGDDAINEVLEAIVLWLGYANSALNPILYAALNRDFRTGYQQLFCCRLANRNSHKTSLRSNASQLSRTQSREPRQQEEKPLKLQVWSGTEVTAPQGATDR

[14] = Oral bioavailability in rat at 5 mg/kg; format: ADME, organism-based; conditions: in vivo; summary of the method: as §2
[15] = Clearance in dog; format: ADME, organism-based, Canis lupus familiaris; conditions: in vivo
[16] = Oral bioavailability in Cynomolgus monkey; format: ADME, organism-based, Macaca fascicularis; conditions: in vivo
[17] = Volume of distribution in dog; format: ADME, organism-based, Canis lupus familiaris; conditions: in vivo
[18] = target: T2, CYP1A2 (Homo sapiens, UniProt P05177); test: Inhibition of CYP1A2 at 1 uM; format: ADME
T2 sequence (P05177 whole entry): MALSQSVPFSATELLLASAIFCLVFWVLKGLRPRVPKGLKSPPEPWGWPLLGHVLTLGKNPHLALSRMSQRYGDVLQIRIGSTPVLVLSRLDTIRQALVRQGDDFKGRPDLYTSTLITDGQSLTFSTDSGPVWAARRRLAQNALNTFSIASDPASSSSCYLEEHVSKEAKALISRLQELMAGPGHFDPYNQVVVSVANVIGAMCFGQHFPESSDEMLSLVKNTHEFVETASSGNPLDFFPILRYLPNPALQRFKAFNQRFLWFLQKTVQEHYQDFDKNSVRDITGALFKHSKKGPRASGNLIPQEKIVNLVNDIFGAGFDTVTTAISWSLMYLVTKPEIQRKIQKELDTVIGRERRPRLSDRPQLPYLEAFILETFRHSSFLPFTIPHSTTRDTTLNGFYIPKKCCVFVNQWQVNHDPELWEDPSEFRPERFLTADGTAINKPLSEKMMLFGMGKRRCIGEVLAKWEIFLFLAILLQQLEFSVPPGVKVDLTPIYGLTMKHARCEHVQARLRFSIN
Summary of the method: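 CYP1A2 inhibition tested at 1 µM. Percent inhibition reported.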

[19] = target: T1, Histamine H4 receptor; test: Displacement of [3H]histamine human recombinant histamine H4 receptor; summary of the method: as §1

Compound	remaining at 10 min [1] [%]	IC50 [2] [nM]	other results
CN1C2CCC1CN(c1ncnc3c1oc1ccc(Cl)cc13)C2	62	440	–
CN1CCN(c2nc(O)nc3c2oc2ccc(Cl)cc23)CC1	83	1000	–
CNC1CCN(c2ncnc3c2oc2ccc(-c4ccccc4)cc23)C1 (stereo not drawn)	97	> 10000	–
CN1CCN(c2nc(-c3ccccc3)nc3c2oc2ccc(Cl)cc23)CC1	40	> 30000	–
CN1C[C@@H]2C[C@H]1CN2c1ncnc2c1oc1ccc(Cl)cc12	75	111	inhibition [3]: 105%; IC50 [4]: 70 nM
CN[C@@H]1CCN(c2nc(N)nc3c2oc2ccc(Cl)cc23)C1	62	1	CL/F [5]: 117 mL/min/kg; half-life [6]: 13 min; Vd [7]: 25 L/kg; Vd [8]: 71 L/kg; IC50 [9]: > 30000 nM; inhibition [3]: 138%; IC50 [10]: 5800 nM; IC50 [4]: 3 nM; bioavailability [11]: 36%; clearance [12]: 62 mL/min/kg; IC50 [13]: > 30000 nM; bioavailability [14]: 5%; clearance [15]: 52 mL/min/kg; bioavailability [16]: 99%; Vd [17]: 26 L/kg; inhibition at 1 µM [18]: 45%
CN1CCN(c2nc(C(F)(F)F)nc3c2oc2ccc(Cl)cc23)CC1	7	83	inhibition [3]: 100%; IC50 [4]: 39 nM
CN1CCN(c2nc(C3CC3)nc3c2oc2ccc(Cl)cc23)CC1	8	310	–
Clc1ccc2oc3c(N4CC5CCCNC5C4)ncnc3c2c1 (stereo not drawn)	–	1400	–
CN1CCN(c2nc(C(=O)O)nc3c2oc2ccc(Cl)cc23)CC1	106	> 10000	–
CN[C@@H]1CCN(c2nc(C(F)(F)F)nc3c2oc2ccc(Cl)cc23)C1	–	14200	–
COc1nc(N2CCN(C)CC2)c2oc3ccc(Cl)cc3c2n1	13	90	–
Cc1nc(N2CCN(C)CC2)c2oc3ccc(Cl)cc3c2n1	0	37	–
CN1CC2CCC1CN2c1ncnc2c1oc1ccc(Cl)cc12 (stereo not drawn)	66	169	–
Clc1ccc2oc3c(N4CCN5CCCC5C4)ncnc3c2c1 (stereo not drawn)	0	236	–

Now from value to compound, other results behind:

remaining at 10 min [1] [%]	IC50 [2] [nM]	Compound	other results
18	21000	CN(C)C1CCN(c2ncnc3c2oc2ccc(Cl)cc23)C1 (stereo not drawn)	–
–	> 10000	CNC1CCCN(c2ncnc3c2oc2ccc(Cl)cc23)C1 (stereo not drawn)	–
–	1400	CNC1(C)CCN(c2ncnc3c2oc2ccc(Cl)cc23)C1 (stereo not drawn)	–
–	10000	CC1CN(c2ncnc3c2oc2ccc(Cl)cc23)CC(C)N1C (stereo not drawn)	–
–	> 10000	CCNC1CCN(c2ncnc3c2oc2ccc(Cl)cc23)C1 (stereo not drawn)	–
80	> 30000	CNC1CCN(c2ncnc3c2oc2ccc(C(=O)O)cc23)C1 (stereo not drawn)	–
59	30	CN[C@@H]1CCN(c2ncnc3c2oc2ccc(C(F)(F)F)cc23)C1	–
1	1900	CC1CN(c2ncnc3c2oc2ccc(Cl)cc23)CCN1C (stereo not drawn)	–
80	95	CNC1CCN(c2ncnc3c2oc2ccc(Cl)cc23)C1 (stereo not drawn)	–
1	19	CN1CCN(c2ncnc3c2oc2ccc(Cl)cc23)CC1	IC50 [19]: 19 nM
74	86	CN[C@@H]1CCN(c2ncnc3c2oc2ccc(C)cc23)C1	–
–	33	CN[C@@H]1CCN(c2ncnc3c2oc2ccc(Cl)cc23)C1	t1/2 [6]: 19 min; IC50 [4]: 41 nM; Stability ([1]; 10 min): 92%
89	87	CNC1CN(c2ncnc3c2oc2ccc(Cl)cc23)C1	inhibition [3]: 149%; IC50 [4]: 76 nM
103	285	CN[C@H]1CCN(c2ncnc3c2oc2ccc(Cl)cc23)C1	half-life [6]: 73 min; inhibition [3]: 122%; IC50 [4]: 292 nM
95	6200	CNC1CCN(c2ncnc3c2oc2ccc(C#N)cc23)C1 (stereo not drawn)	–
107	126	NC1CCN(c2ncnc3c2oc2ccc(Cl)cc23)C1 (stereo not drawn)	–
95	1600	CNC1CCN(c2nc(C)nc3c2oc2ccc(Cl)cc23)C1 (stereo not drawn)	–
–	> 30000	CNC(=O)c1ccc2oc3c(N4CCC(NC)C4)ncnc3c2c1 (stereo not drawn)	–
–	171	CN[C@@H]1CCN(c2ncnc3c2oc2cc(Cl)ccc23)C1	–
–	> 10000	CNC1CCN(c2ncnc3c2oc2ccc(Cl)cc23)CC1	–
68	13	CN[C@H]1CCN(c2nc(N)nc3c2oc2ccc(Cl)cc23)C1	half-life [6]: 21 min; IC50 [4]: 4 nM
